Bioassay records as filed in PubChem.
Rad51 HR inh: human RAD51 strand exchange inhibitors, primary screen, biochemical, fluorescence; inhibition, % at 10 µM; hRad51 DNA strand exchange, fluorescence dequenching; actives 0.085% (n = 200,000); DNA repair protein RAD51 homolog 1 (Homo sapiens), Q06609;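 active means inhibition above 40% at the single screening dose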;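 further: 0% = DMSO control wells and 100% = blanks with heterologous ssDNA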
Target sequence (Q06609 whole entry, looked up): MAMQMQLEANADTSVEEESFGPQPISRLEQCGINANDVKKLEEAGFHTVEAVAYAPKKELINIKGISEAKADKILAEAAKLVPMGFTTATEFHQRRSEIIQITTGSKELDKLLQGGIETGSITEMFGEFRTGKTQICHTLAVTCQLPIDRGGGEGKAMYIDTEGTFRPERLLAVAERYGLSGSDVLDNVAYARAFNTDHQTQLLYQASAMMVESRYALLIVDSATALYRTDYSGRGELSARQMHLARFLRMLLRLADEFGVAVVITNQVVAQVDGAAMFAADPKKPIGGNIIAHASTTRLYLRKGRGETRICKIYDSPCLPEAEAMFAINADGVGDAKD
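Material: Human Rad51 nucleoprotein filaments preassembled on unlabelled ssDNA | Also added: Labelled 47-mer dsDNA for strand exchange | Dosing: Single dose, 10 µM final compound | Schedule: 30-min compound preincubation and 15-min exchange, both room temperature | Technique: Fluorescence dequenching at 485/520 nm | Measure: Percent inhibition relative to plate controls and blanks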
RBBP9 inh: human RBBP9 inhibitors, primary screen, biochemical, fluorescence polarization, FP-Rh probe, HTS; recombinant RBBP9; actives 0.2% (n = 220,000); Serine hydrolase RBBP9 (Homo sapiens), O75884; inhibition, % at 7.94 µM;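 active means inhibition above the campaign mean of all tested compounds plus 3 SD, cut at about 14% in these data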;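 further: plate controls were DMSO wells with RBBP9 for no effect and wells lacking RBBP9 protein for full effect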
Target sequence (O75884 whole entry, looked up): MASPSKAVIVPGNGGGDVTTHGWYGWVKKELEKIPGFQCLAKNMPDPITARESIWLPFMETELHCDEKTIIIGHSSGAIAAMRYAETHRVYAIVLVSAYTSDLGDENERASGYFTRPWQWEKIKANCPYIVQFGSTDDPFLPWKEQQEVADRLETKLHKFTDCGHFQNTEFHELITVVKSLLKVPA
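System: RBBP9 protein | Quantity: 2.5 µM RBBP9 dispensing solution, before mixing | Reagent: FP-Rh probe, 375 nM dispensing solution | Timing: Enzyme-compound preincubation 30 min, then probe labeling 45 min, 25 °C | Measured by: Fluorescence polarization | Read-out: % inhibition | Replication: One well per compound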
DNA FID counter: compounds displacing fluorescent DNA intercalator, primary screen, artefact control for HCV NS3 helicase inhibitor project, biochemical, FID fluorescence | inhibition, % at 7.9 µM | actives 0.17% (n = 290,000) | DNA fluorescent intercalator displacement; in the data active means inhibition above about 37%;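 further: 0% = vehicle and 100% = reference compound; higher means more ethidium bromide displaced from hairpin DNA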
Wee1 stabilizer: Wee1 degradation inhibitors, primary screen, cell-based, HeLa, Wee1K328M-luciferase, luminescence. reporter increase, % at 5 µM. actives 1.2% (n = 220,000). Wee1-like protein kinase (Homo sapiens), P30291. HeLa Luc-Wee1K328M stability; 100% = proteasome inhibitor MG132 effect;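 active means activation above the mean of all tested compounds plus 3 SD, set per screening run, cut at about 8.8% in these data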;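 further: cells exposed to compound for 20 h before luminescence read; 0% = DMSO alone and 100% = MG132 at 30 µM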
Wee1 degr conf: Wee1 degradation inhibitors, confirmation, cell-based, HeLa, Wee1K328M-luciferase, luminescence, triplicate | shares compounds with Wee1 stabilizer | HeLa Luc-Wee1K328M degradation; vehicle 0%, proteasome-blocked wells 100% | activation, % at 5 µM | actives 4% (n = 1,100); in the data active means activation above about 8.9%
Active calls of the source: *; x = no result shown. Rows were chosen to be rich in hits. Some 1.2% of all compounds tested hit in one or more screens of this group.

SMILES	Rad51 HR inh	RBBP9 inh	DNA FID counter	Wee1 stabilizer	Wee1 degr conf
COc1ccc(OCc2nc(N)nc(Nc3ccccc3OC)n2)cc1	-9.1	-3.4	-8.1	17.6*	-0.3
O=C1CC(C(=O)Nc2ccccc2)N=C(N2CCOCC2)N1 (configuration not stated)	-1.1	-15.0	-2.7	11.4*	4.3
COc1cccc(NC(=O)c2cccc(C)c2[N+](=O)[O-])c1	-23.0	-3.2	10.1	13.9*	2.5
CSc1nccc(Oc2cncc(Cl)c2)n1	-10.4	-9.2	-2.7	16.8*	-0.9
CC(C)c1nc(N2CCN(C(=O)c3ccccc3)CC2)c(C#N)c2c1COC(C)(C)C2	-2.8	9.2	-7.4	0.5	x
CC(=O)NC(CC(=O)O)c1ccc([N+](=O)[O-])cc1 (configuration not stated)	21.7	0.3	-0.3	2.4	x
Cc1ccccc1Cn1cc(NS(=O)(=O)c2cn(C)nc2C)cn1	x	x	-4.3	x	x
O=C(NCc1ccco1)C(=O)c1cn(CC(=O)N2CCCCC2)c2ccccc12	5.9	11.1	-12.6	-0.7	x
COc1ccc(Cl)cc1C(=O)Nc1ccccc1N1CCCCC1	x	x	-4.1	x	x
CCCCCC(=O)NN1C(=S)N(c2ccc(OC)cc2)C(=O)C1CC(=O)Nc1ccccc1 (configuration not stated)	x	-8.2	-15.3	-0.9	x
NNC(=O)c1ccc(COc2ccc3ccccc3c2)cc1	21.8	-4.6	-5.4	15.3*	2.7
Cc1cccc(OCc2ccc(C(=O)N3CCOCC3)o2)c1	x	x	-18.0	x	x
CCN(CC)CCN(C(=O)c1ccc(C(=O)c2ccccc2)cc1)c1nc2cc3c(cc2s1)OCO3	x	x	8.2	x	x
N#Cc1ccc(C(=O)NCCCSc2ccccc2)cc1	x	x	-14.2	x	x
C=CCNC(=O)/C=C/c1c(F)cccc1Cl	6.3	-4.5	-2.7	13.4*	-0.2
O=C(C[n+]1cn(C(F)F)c2ccccc21)c1ccc(OC(F)F)cc1	1.3	-4.3	-1.0	15.1*	-1.5
Cc1onc(-c2ccccc2)c1-c1csc(N/N=C/c2ccccc2Cl)n1	19.4	-13.5	-6.4	0.5	x
CN(c1ccc(C(=O)N2CCN(Cc3ccccc3)CC2)cc1)S(=O)(=O)c1ccc(Cl)cc1	x	x	-36.7	x	x
CN(Cc1c(F)cccc1Cl)C(=O)C1CC(=O)N(CCc2ccccc2)C1 (configuration not stated)	8.8	-3.8	-23.4	12.5*	2.4
COC1CCCN(Cc2cn(C)nc2-c2ccc(Oc3ccccc3)cc2)C1 (configuration not stated)	4.8	-12.3	11.8	-1.3	x
CC(C)CCN1CCN(Cc2cccn2-c2cccnc2)CC1CCO (configuration not stated)	4.2	-2.3	6.2	-3.4	x
CC1CC(C)CN(CC(=O)NC(c2ccccc2)c2ccccc2)C1 (configuration not stated)	-3.2	3.0	37.0*	12.5*	0.5
CC(C)c1ccc(C(=O)NC2=NCCS2)cc1	13.1	-10.5	-7.5	5.5	x
O=C(CN1CCCCCC1)NC(c1ccccc1)c1ccccc1	x	x	10.9	x	x
CC(=O)Nc1cccc(-c2cn3ccccc3n2)c1	13.9	-6.2	-4.5	11.3*	-2.0
SMILES	Rad51 HR inh	RBBP9 inh	DNA FID counter	Wee1 stabilizer	Wee1 degr conf
CCc1ccc(NC(=O)Nc2cccc(OC)c2)cc1	-1.2	-7.0	-3.0	12.1*	3.1
O=C(N/N=C/c1ccccc1C(=O)O)c1ccncc1	x	x	-0.6	x	x
CC1(C)Oc2ccc(NC(=O)c3ccco3)cc2O1	3.6	-1.9	-3.6	12.9*	-1.2
CC1(C)Cc2c(C#N)c(N3CCN(C(=O)c4ccccc4)CC3)nc(-c3ccco3)c2CS1	-19.3	5.9	-25.5	15.3*	0.2
Cc1sc(NC(=O)c2ccc(Br)s2)c(C(N)=O)c1C	1.9	-4.3	0.4	1.2	x
Cc1ccc(-n2cc(-c3ccccc3)c3c(NN4CCOCC4)ncnc32)cc1	-2.0	-5.2	-13.4	3.2	x
O=C(c1ccccc1Cl)N1CCSCC1	21.6	-2.0	-0.7	20.1*	-2.1
N=c1c(C(=O)NCCN2CCOCC2)cc2c(=O)n3ccccc3nc2n1CCc1ccccc1	x	x	35.1	x	x
CC(=O)NC1=NN(C(C)=O)C(c2ccc(C)cc2)S1 (configuration not stated)	-5.7	-0.8	12.7	12.0*	0.3
CCCn1ncc(/C=N/O)c1C	x	2.3	-3.5	-3.2	x
Cc1ccc(/C=C/C(=O)N(Cc2cccs2)C2CCS(=O)(=O)C2)cc1 (configuration not stated)	x	-8.2	-26.1	-1.6	x
CCC(c1nnc(SCC(=O)Nc2ccc(C(=O)N(C)C)cc2)n1Cc1ccccc1)N(C)C (configuration not stated)	x	x	-15.3	x	x
CC(C)(C)c1ccc(OCc2ccc(C(=O)N3CCOCC3)o2)cc1	2.8	-8.5	-29.8	13.3*	1.2
CCCCc1cn([C@@H](CCCCNC(=O)OC(C)(C)C)C(=O)N2CCN(C(=O)OC(C)(C)C)CC2)nn1	1.5	-7.7	-49.7	5.4	x
CCOCCn1c(CN2CCN(c3ccccc3)CC2)nc2c1c(=O)n(C)c(=O)n2C	14.1	6.6	-28.3	11.3*	-1.0
CCCCN1CC(O)=C(c2nc3ccccc3[nH]2)C1=N	x	3.8	0.8	-1.2	x
Cc1ccc2c(c1)N(C(=O)CCC(=O)NC1CCC(C)CC1)CCO2 (configuration not stated)	x	x	-39.3	x	x
N#C/C(C(=O)N1CCOCC1)=C1/SC(Cc2ccccc2Cl)C(=O)N1c1ccccc1 (configuration not stated)	x	-9.1	-24.8	11.4*	-0.2
Cc1ccccc1-c1noc(-c2ccc(O)cc2)n1	1.4	-8.5	4.0	11.0*	6.3
CCCCNS(=O)(=O)c1ccc2nc(-c3cccnc3)cc(C(=O)NC(C)C)c2c1	x	-11.7	-8.3	18.6*	-0.7
C(#Cc1ccccc1)C[N+]1(CC#Cc2ccccc2)CCCC1	1.0	-6.6	0.6	-3.1	x
O=C(/C=C/c1ccc(Br)cc1)c1ccc(NC2=NCCCS2)cc1	5.7	0.7	36.9*	12.2*	6.5
C#CCOCCOCCOCCNc1nc(N2CCN(C(=O)C([C@@H](C)CC)n3cc(C(N)CC(C)C)nn3)CC2)nc(N2CCN(C(=O)[C@H](CCC(=O)O)n3cc(C(N)CC(C)C)nn3)CC2)n1 (some centres not stated)	-5.1	-5.5	14.8	-0.7	x
O=C(Nc1ccccc1N1CCOCC1)c1ccc2ccccc2c1	x	x	-30.3	x	x
COC(=O)C1=C(N)Oc2cc(C)n(Cc3ccncc3)c(=O)c2C1c1cccnc1 (configuration not stated)	-10.9	-12.5	-2.2	13.9*	0.2
CN(C)c1ccc(NC(=O)Nc2ccc3c(c2)nnn3C)cc1	x	x	-0.1	x	x
